Activity calls are given as the source filed them. No cut-off for these calls is given here.
How the values were obtained:
[1] = Metabolic stability in human liver microsomes assessed as compound turnover at 30 mins; assay type: ADME, Microsome; details: read-out: Stability
Summary of the method: (§1)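 Compounds incubated with human or rat liver microsomes; percent turnover of parent measured at 30 min.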

[2] = Metabolic stability in rat liver microsomes assessed as compound turnover at 30 mins; assay type: ADME, Microsome; details: read-out: Stability; summary of the method: as §1
[3] = Clearance in rat at 0.5 mg/kg, iv and 2 mg/kg, po; assay type: ADME, organism-based; details: in vivo
Summary of the method: (§2)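 Rat PK: single iv dose of 0.5 mg/kg, with a separate oral dose of 2.0 mg/kg. Clearance, Vdss and half-life come from the iv arm. Oral AUC and %F come from the po arm.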

[4] = Volume of distribution at steady state in rat at 0.5 mg/kg, iv and 2 mg/kg, po; assay type: ADME, organism-based; details: in vivo, read-out: Vdss; summary of the method: as §2
[5] = Half life in rat at 0.5 mg/kg, iv; assay type: ADME, organism-based; parameters: dose 0.5 mg/kg, route intravenous; details: in vivo; summary of the method: as §2
[6] = Oral bioavailability in rat at 2 mg/kg; assay type: ADME, organism-based; details: in vivo; summary of the method: as §2
[7] = AUC in rat at 2 mg/kg, po; assay type: ADME, organism-based; parameters: dose 2 mg/kg, route oral; details: plasma; summary of the method: as §2
[8] = target: 11-beta-hydroxysteroid dehydrogenase 1 (Rattus norvegicus, UniProt P16232); assay: Inhibition of rat 11beta-HSD1 assessed as inhibition of conversion of [3H]cortisone to [3H]cortisol by scintillation proximity assay
Rattus norvegicus [9] = assay: Ex vivo inhibition of 11beta-HSD1 in Sprague-Dawley rat assessed as inhibition of conversion of [3H]cortisone to [3H]cortisol at 4 mg/kg, po; assay type: functional
Summary of the method: (§3)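 Sprague–Dawley rats dosed orally at 4, 20 or 100 mg/kg; killed 2 h post-dose. Epididymal fat isolated and incubated in media containing [3H]-cortisone; rat 11β-HSD1 activity read as [3H]-cortisol formed. Reported as % inhibition over vehicle-dosed animals.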

Rattus norvegicus [10] = assay: Ex vivo inhibition of 11beta-HSD1 in Sprague-Dawley rat assessed as inhibition of conversion of [3H]cortisone to [3H]cortisol at 100 mg/kg, po; assay type: functional; summary of the method: as §3
Rattus norvegicus [11] = assay: Ex vivo inhibition of 11beta-HSD1 in Sprague-Dawley rat assessed as inhibition of conversion of [3H]cortisone to [3H]cortisol at 20 mg/kg, po; assay type: functional; summary of the method: as §3
[12] = target: T1, Nuclear receptor subfamily 1 group I member 2 (Homo sapiens, UniProt O75469); assay: Activation of PXR relative to control; parameters: concentration or dose not given beside the values
T1 sequence (O75469 whole entry): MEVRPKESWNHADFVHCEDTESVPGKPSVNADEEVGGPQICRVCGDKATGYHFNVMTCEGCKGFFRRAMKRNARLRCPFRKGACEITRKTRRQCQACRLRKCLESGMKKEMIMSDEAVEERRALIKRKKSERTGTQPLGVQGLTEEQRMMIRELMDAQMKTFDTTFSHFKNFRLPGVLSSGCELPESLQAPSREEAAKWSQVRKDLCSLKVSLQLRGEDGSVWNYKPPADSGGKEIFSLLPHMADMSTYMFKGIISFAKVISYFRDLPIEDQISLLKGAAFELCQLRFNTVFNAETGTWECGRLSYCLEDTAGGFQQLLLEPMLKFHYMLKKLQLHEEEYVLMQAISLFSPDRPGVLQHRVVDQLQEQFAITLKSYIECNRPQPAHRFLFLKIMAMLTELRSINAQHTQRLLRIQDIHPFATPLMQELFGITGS
Summary of the method: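 PXR activation measured with compound at 2 µM, expressed as % of control.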

[13] = Clearance in cynomolgus monkey; assay type: ADME, organism-based, Macaca fascicularis; details: in vivo
[14] = Bioavailability in cynomolgus monkey; assay type: ADME, organism-based, Macaca fascicularis; details: in vivo
[15] = Inhibition of cynomolgus monkey 11beta-HSD1 assessed as inhibition of conversion of [3H]cortisone to [3H]cortisol by scintillation proximity assay; parameters: species or system Macaca fascicularis
[16] = Plasma concentration in cynomolgus monkey at 4 mg/kg, po after 2 hrs by LC/MS/MS analysis; assay type: ADME, organism-based, Macaca fascicularis; parameters: dose 4 mg/kg, route oral
Summary of the method: (§4)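 Monkeys given oral doses of 4, 20 or 100 mg/kg in 1% methylcellulose/1% Tween 80 in sterile water, 5–6 animals per group. Plasma collected 2 h after dosing for drug concentration.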

[17] = Plasma concentration in cynomolgus monkey at 20 mg/kg, po after 2 hrs by LC/MS/MS analysis; assay type: ADME, organism-based, Macaca fascicularis; parameters: dose 20 mg/kg, route oral; summary of the method: as §4
[18] = Plasma concentration in cynomolgus monkey at 100 mg/kg, po after 2 hrs by LC/MS/MS analysis; assay type: ADME, organism-based, Macaca fascicularis; parameters: dose 100 mg/kg, route oral; summary of the method: as §4
Cynomolgus monkey = details: Macaca fascicularis; 4 to 100 mg/kg

11-beta-hydroxysteroid dehydrogenase 1, sequence (P16232 whole entry): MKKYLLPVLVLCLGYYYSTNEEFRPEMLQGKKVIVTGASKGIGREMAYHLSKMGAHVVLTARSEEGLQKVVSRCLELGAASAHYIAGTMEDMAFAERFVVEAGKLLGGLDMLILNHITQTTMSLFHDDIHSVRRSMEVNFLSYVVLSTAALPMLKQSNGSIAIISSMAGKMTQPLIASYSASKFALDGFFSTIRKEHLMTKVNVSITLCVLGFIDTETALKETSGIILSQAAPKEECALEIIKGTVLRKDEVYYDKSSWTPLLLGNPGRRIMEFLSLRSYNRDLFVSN

Structure (SMILES) | metabolised at 0.5 h [1] | metabolised at 0.5 h [2] | Activity [12] | further results
C[C@](O)(c1ccc(C(=O)N(C2CC2)[C@H]2CC[C@](COC(N)=O)(c3ccccc3F)CC2)cc1)C(F)(F)F | < 10% | < 10% | – | clearance [3]: 2.5 mL/min/kg; Vd [4]: 1.28 L/kg; half-life [5]: 5.2 h; bioavailability [6]: 48%; AUC [7]: 6790 ng·h/mL; IC50 [8]: 144 nM; inhibition in vivo at 4 mg/kg (Rattus norvegicus [9]): 27%; inhibition in vivo at 100 mg/kg (Rattus norvegicus [10]): 70%; inhibition in vivo at 20 mg/kg (Rattus norvegicus [11]): 43%
C[C@](O)(c1ccc(C(=O)N(C2CC2)[C@H]2CC[C@](CCC(N)=O)(c3ccc(F)cc3)CC2)cc1)C(F)(F)F | < 10% | < 10% | – | –
C[C@](O)(c1ccc(C(=O)N(C2CC2)[C@H]2CC[C@](COC(N)=O)(c3ccc(F)cc3)CC2)cc1)C(F)(F)F | < 10% | < 10% | – | –
C[C@](O)(c1ccc(C(=O)N(C2CC2)[C@H]2CC[C@](CO)(c3ccccc3)CC2)cc1)C(F)(F)F | 10% | 32% | < 5% | –
C[C@](O)(c1ccc(C(=O)N(C2CC2)[C@H]2CC[C@](CCC(N)=O)(c3ccccn3)CC2)cc1)C(F)(F)F | < 10% | < 10% | – | –
C[C@](O)(c1ccc(C(=O)N(C2CC2)[C@H]2CC[C@](CNS(C)(=O)=O)(c3ccccc3)CC2)cc1)C(F)(F)F | < 10% | 21% | < 5% | –
CC(=O)NC[C@]1(c2ccccc2)CC[C@H](N(C(=O)c2ccc([C@](C)(O)C(F)(F)F)cc2)C2CC2)CC1 | < 10% | < 10% | < 5% | –
C[C@](O)(c1ccc(C(=O)N(C2CC2)[C@H]2CC[C@](COC(N)=O)(c3ccccc3)CC2)cc1)C(F)(F)F | < 10% | < 10% | < 5% | clearance [3]: 2.67 mL/min/kg; Vd [4]: 1 L/kg; half-life [5]: 3.9 h; bioavailability [6]: 20%; AUC [7]: 2770 ng·h/mL; IC50 [8]: 86 nM; inhibition in vivo at 4 mg/kg (Rattus norvegicus [9]): 23%; inhibition in vivo at 100 mg/kg (Rattus norvegicus [10]): 71%; inhibition in vivo at 20 mg/kg (Rattus norvegicus [11]): 43%
C[C@](O)(c1ccc(C(=O)N(C2CC2)[C@H]2CC[C@](O)(C3CC3)CC2)cc1)C(F)(F)F | < 10% | < 10% | < 5% | –
C[C@](O)(c1ccc(C(=O)N(C2CC2)[C@H]2CC[C@](CCC(N)=O)(c3ccccc3F)CC2)cc1)C(F)(F)F | < 10% | < 10% | – | –
C[C@](O)(c1ccc(C(=O)N(C2CC2)[C@H]2CC[C@](COC(N)=O)(c3ccc(F)cn3)CC2)cc1)C(F)(F)F | < 10% | < 10% | – | –
C[C@](O)(c1ccc(C(=O)N(C2CC2)[C@H]2CC[C@](CC#N)(c3ccccc3)CC2)cc1)C(F)(F)F | 19% | 17% | 9% | –
C[C@](O)(c1ccc(C(=O)N(C2CC2)[C@H]2CC[C@](CC(N)=O)(c3ccccc3)CC2)cc1)C(F)(F)F | < 10% | < 10% | < 5% | –
C[C@](O)(c1ccc(C(=O)N(C2CC2)[C@H]2CC[C@](COC(N)=O)(c3ccccn3)CC2)cc1)C(F)(F)F | < 10% | < 10% | – | clearance [3]: 3.5 mL/min/kg; Vd [4]: 1.24 L/kg; half-life [5]: 4.2 h; bioavailability [6]: 64%; AUC [7]: 6180 ng·h/mL; IC50 [8]: 220 nM; inhibition in vivo at 4 mg/kg (Rattus norvegicus [9]): 14%; inhibition in vivo at 100 mg/kg (Rattus norvegicus [10]): 72%; inhibition in vivo at 20 mg/kg (Rattus norvegicus [11]): 44%
C[C@](O)(c1ccc(C(=O)N(C2CC2)[C@H]2CC[C@](CCC#N)(c3ccccc3)CC2)cc1)C(F)(F)F | 10% | 51% | – | –
C[C@](O)(c1ccc(C(=O)N(C2CC2)[C@H]2CC[C@](CCC(N)=O)(c3ccccc3)CC2)cc1)C(F)(F)F | < 10% | < 10% | < 5% | clearance [13]: 1 mL/min/kg; bioavailability [14]: 81%; IC50 [15]: 22 nM; concentration at 2 h [16]: 151 ng/mL; concentration at 2 h [17]: 2000 ng/mL; concentration at 2 h [18]: 1710 ng/mL; inhibition (Cynomolgus monkey): Active
C[C@](O)(c1ccc(C(=O)N(C2CC2)[C@H]2CC[C@](COC(N)=O)(c3cscn3)CC2)cc1)C(F)(F)F | < 10% | < 10% | – | clearance [3]: 13.7 mL/min/kg; Vd [4]: 3.7 L/kg; half-life [5]: 4.5 h; bioavailability [6]: 25%; AUC [7]: 618 ng·h/mL; IC50 [8]: 30 nM; inhibition in vivo at 4 mg/kg (Rattus norvegicus [9]): 6%; inhibition in vivo at 100 mg/kg (Rattus norvegicus [10]): 75%; inhibition in vivo at 20 mg/kg (Rattus norvegicus [11]): 38%
C[C@](O)(c1ccc(C(=O)N(C2CC2)[C@H]2CC[C@](CCO)(c3ccccc3)CC2)cc1)C(F)(F)F | < 10% | < 10% | 6% | –

Reference: ChEMBL document CHEMBL1641411, “Synthesis and optimization of novel 4,4-disubstituted cyclohexylbenzamide derivatives as potent 11β-HSD1 inhibitors” (Bioorg Med Chem Lett, 2011)
